Laboratory results: PMC3778312 (British Journal of Cancer, 2013)
“Also recorded” adds a separate entry of the source.

Legend:
[1] = Phase 1 safety monitoring of PX-866 with docetaxel; assay type: in vivo, human
Summary of the method: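 Open-label dose escalation in cohorts of 6–9 patients at 4, 6 or 8 mg oral daily test compound plus docetaxel 75 mg m−2 IV every 21 days, with dexamethasone premedication. All patients receiving ≥1 dose had vital signs, labs and exams; AEs were graded by NCI CTCAE v4.02. DLTs included related grade ≥3 events, febrile grade 3/4 neutropenia, platelets <25 000 per μl and ANC <500 per μl for >7 days.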

[2] = tested on: HT29 colon cancer xenografts; settings: single agent; ref Ihle et al, 2005; Koul et al, 2010; cited from earlier work
incurable solid tumours = test: Phase 1 antitumour activity of PX-866 with docetaxel; assay type: in vivo, human
Summary of the method: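 Test compound given orally at 4, 6 or 8 mg daily (fasting) with docetaxel 75 mg m−2 IV every 21 days. In cycle 1, docetaxel was given on day 1 and the test compound started on day 8. Response was assessed about every 6 weeks by RECIST 1.1, with PSA per PCWG allowed in mCRPC. PFS ran from consent to progression or death. Archival tumour was genotyped for PIK3CA/KRAS by shifted termination assay.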

U87 glioma xenografts = settings: single agent; ref Ihle et al, 2005; Koul et al, 2010; cited from earlier work
PI3Kα = settings: read-out: IC50 against PI3Kα; ref Wipf et al, 2004; cited from earlier work
[3] = tested on: Patient-derived SCCHN xenografts; settings: PX-866 and docetaxel compared with either agent alone; ref Bowles et al, 2011; cited from earlier work
advanced solid tumors = settings: ref Hong et al, 2012, cited from earlier work
[4] = tested on: OvCar-3 ovarian cancer xenografts; settings: single agent; ref Ihle et al, 2005; Koul et al, 2010; cited from earlier work
[5] = PX-866 with docetaxel, 43 patients
[6] = Total, all PX-866 doses + docetaxel, N=43

In the case of `C=CCN(/C=C1/C(=O)O[C@H](COC)[C@@]2(C)C1=C(O)C(=O)C1=C2[C@H](OC(C)=O)C[C@]2(C)C(=O)CC[C@@H]12)CC=C` [PX-866], the “Treatment-emergent AE: Hypokalemia” value ([1]; PX-866 8 mg + docetaxel, N=23) is reported as 6 (26) N (%), the “Treatment-emergent AE: Nausea” value ([1]; PX-866 8 mg + docetaxel, N=23) is reported as 16 (70) N (%) and the “Treatment-emergent AE: Neutropenia” value ([1]; PX-866 8 mg + docetaxel, N=23) is reported as 6 (26) N (%). For the same compound, the “Treatment-emergent AE: Oedema peripheral” value ([1]; PX-866 8 mg + docetaxel, N=23) was 7 (30) N (%), the “Treatment-emergent AE: Oropharyngeal pain” value ([1]; PX-866 8 mg + docetaxel, N=23) was 5 (22) N (%) and the “Treatment-emergent AE: Pyrexia” value ([1]; PX-866 8 mg + docetaxel, N=23) was 6 (26) N (%). For the same compound, the “Treatment-emergent AE: Stomatitis” value ([1]; PX-866 8 mg + docetaxel, N=23) was 4 (17) N (%), the “Treatment-emergent AE: Vomiting” value ([1]; PX-866 8 mg + docetaxel, N=23) was 14 (61) N (%) and the “Treatment-emergent AEs, frequency by severity: Grade 1” value ([1]; PX-866 8 mg + docetaxel, N=23) was 84 (50) N (%). The “Treatment-emergent AEs, frequency by severity: Grade 2” value ([1]; PX-866 8 mg + docetaxel, N=23) was 62 (37) N (%), the “Treatment-emergent AEs, frequency by severity: Grade 3” value ([1]; PX-866 8 mg + docetaxel, N=23) was 15 (9) N (%) and the “Treatment-emergent AEs, frequency by severity: Grade 4” value ([1]; PX-866 8 mg + docetaxel, N=23) was 8 (5) N (%). The “Treatment-emergent AEs, frequency by severity: Grade 5” value ([1]; PX-866 8 mg + docetaxel, N=23) was 0 (0) N (%), the dose-limiting toxicities ([1]; PX-866 4, 6, 8 mg daily with docetaxel 75 mg m^−2) was “No dose-limiting toxicities; also recorded: No DLTs” and the tolerability ([1]; PX-866 and docetaxel) was “well tolerated”. The “gastrointestinal disorders, PX-866-related” value [1, 5] was 83.7%, the “study drug-related diarrhoea, patients” value [1, 5] was 76.7% and the “Grade 3/4 AE related to PX-866: diarrhoea” value ([1]; PX-866 with docetaxel, N=43) was 3 N. For the same compound, the “Grade 3/4 AE related to PX-866: nausea” value ([1]; PX-866 with docetaxel, N=43) was 2 N, the “SAEs considered related to study treatment” value ([1]; PX-866 with docetaxel, N=43) was 17 and the “patients who experienced serious AEs” value ([1]; PX-866 with docetaxel, N=43) was “Twenty”. The “treatment-emergent AE neutropenia” value ([1]; PX-866 with docetaxel, N=43) was 40%, the “treatment-emergent AE peripheral oedema” value ([1]; PX-866 with docetaxel, N=43) was 40% and the “treatment-emergent AE vomiting” value ([1]; PX-866 with docetaxel, N=43) was 51%. The “Treatment-emergent AE: Alopecia” value [1, 6] was 12 (28) N (%), the “Treatment-emergent AE: Anaemia” value [1, 6] was 13 (30) N (%) and the “Treatment-emergent AE: Arthralgia” value [1, 6] was 7 (16) N (%). For the same compound, the “Treatment-emergent AE: Asthenia” value [1, 6] was 11 (26) N (%), the “Treatment-emergent AE: Bone pain” value [1, 6] was 9 (21) N (%) and the “Treatment-emergent AE: Constipation” value [1, 6] was 13 (30) N (%). The “Treatment-emergent AE: Cough” value [1, 6] was 10 (23) N (%), the “Treatment-emergent AE: Decreased appetite” value [1, 6] was 15 (35) N (%) and the “Treatment-emergent AE: Dehydration” value [1, 6] was 15 (35) N (%). For the same compound, the “Treatment-emergent AE: Diarrhoea” value [1, 6] was 33 (77) N (%), the “Treatment-emergent AE: Dizziness” value [1, 6] was 7 (16) N (%) and the “Treatment-emergent AE: Dysgeusia” value [1, 6] was 8 (19) N (%). The “Treatment-emergent AE: Epistaxis” value [1, 6] was 7 (16) N (%), the “Treatment-emergent AE: Fatigue” value [1, 6] was 26 (61) N (%) and the “Treatment-emergent AE: Hypokalemia” value [1, 6] was 9 (21) N (%). For the same compound, the “Treatment-emergent AE: Nausea” value [1, 6] was 25 (58) N (%), the “Treatment-emergent AE: Neutropenia” value [1, 6] was 17 (40) N (%) and the “Treatment-emergent AE: Oedema peripheral” value [1, 6] was 17 (40) N (%). The “Treatment-emergent AE: Oropharyngeal pain” value [1, 6] was 7 (16) N (%), the “Treatment-emergent AE: Pyrexia” value [1, 6] was 11 (26) N (%) and the “Treatment-emergent AE: Stomatitis” value [1, 6] was 9 (21) N (%). For the same compound, the “Treatment-emergent AE: Vomiting” value [1, 6] was 22 (51) N (%), the “Treatment-emergent AEs, frequency by severity: Grade 1” value [1, 6] was 152 (51) N (%) and the “Treatment-emergent AEs, frequency by severity: Grade 2” value [1, 6] was 102 (34) N (%). For the same compound, the “Treatment-emergent AEs, frequency by severity: Grade 3” value [1, 6] was 28 (9) N (%), the “Treatment-emergent AEs, frequency by severity: Grade 4” value [1, 6] was 18 (6) N (%) and the “Treatment-emergent AEs, frequency by severity: Grade 5” value [1, 6] was 0 (0) N (%). The “RP2D of PX-866 in combination” value ([1]; daily, with docetaxel 75 mg m^−2 IV every 21 days) was 8 mg, the deaths on study ([1]; two after progressive disease, one pneumonia unrelated to either study drug) was “three” and the tumour growth [2] was “delays tumour growth”. For the same compound, the “evaluable patients remaining on study in excess of 180 days” value (incurable solid tumours; 11 out of 35) was 31%, the “best response: partial response (PR)” value (incurable solid tumours; 35 evaluable patients (2 patients)) was 6% and the “best response: disease progression (PD)” value (incurable solid tumours; 35 evaluable patients (11 patients)) was 31%. The “median PFS, PIK3CA-MUT/KRAS-WT” value (incurable solid tumours; N=6, range: 49–334, P=0.23 vs WT/WT) was 175 days, the “median PFS, mutational status unknown” value (incurable solid tumours; N=12, range: 1–569) was 77.5 days and the “median PFS, PIK3CA-WT/KRAS-WT” value (incurable solid tumours; N=20, range: 1–342) was 49 days. For the same compound, the “PR+SD rate” value (incurable solid tumours; evaluable patients) was 69%, the “overall median progression-free survival (PFS)” value (incurable solid tumours; range: 1–569) was 73.5 days and the “patients with tumour shrinkage of ⩾15%” value (incurable solid tumours; ten patients) was 29%. For the same compound, the tumour growth (U87 glioma xenografts) was “delays tumour growth”, the IC50 (PI3Kα) was 39 ± 21 nM and the tumour suppression [3] was “enhanced tumour suppression”. The “single-agent MTD” value (advanced solid tumors; previously determined, daily) was 8 mg, the “time PX-866 may be given safely” value (advanced solid tumors) was “over 1 year” and the “best response per RECIST 1.1: stable disease, share of evaluable patients” value (advanced solid tumors; single-agent PX-866, week 6) was “over 50%”. The “recommended phase 2 dose (RP2D), single agent” value (advanced solid tumors; single-agent PX-866) was 8 mg daily and the tumour growth [4] was “delays tumour growth”.
